In EPA's CvTdb concentration-time database:
Each block holds one compound with its values, some of them ahead of it.

Key:
[1] = tested on: Mouse; assay: concentration in plasma after dosing; conditions: 2 h; dosed: 2-Hydroxy-4-methoxybenzophenone; 250 mg/kg; oral; Female; B6C3F1
[2] = tested on: Rat; assay: concentration in plasma after dosing; conditions: dosed: Methyleugenol, 37 mg/kg, iv, Male, F344
[3] = tested on: Rat; assay: concentration in kidney after dosing; conditions: 12 h; dosed: Perfluorohexane-1-sulphonic acid – potassium salt; 16 mg/kg; oral; Female; F344
[4] = tested on: Rat; assay: concentration in brain after dosing; conditions: 6 h; dosed: alpha-Thujone; 25 mg/kg; oral; Male; Harlan Sprague Dawley
[5] = tested on: dog; assay: concentration in urine after dosing; conditions: dosed: trichloroethylene, 100 ppm, inhalation, duration: 6 hr, male, beagle
In short: (§1)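 A PubMed search, classifier screening and manual review identified published in vivo toxicokinetic studies, which together with two structured collections supplied concentration-versus-time and amount-versus-time points. Points were mostly digitised from plot screenshots with WebPlotDigitizer, otherwise copied from tables. Dose, route, subject details and medium were hand-curated from each paper, and sampling and analytical methods are those of the sources, often unreported.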

[6] = tested on: human; assay: concentration in urine after dosing; conditions: dosed: trichloroethylene, inhalation, duration: 2 hr - 20 min
In short: as §1

- concentration in plasma [1]: 0.19 µg/mL
Compound: O=C(c1ccccc1)c1ccc(O)cc1O [2,4-Dihydroxybenzophenone]

- concentration in plasma ([2]; 0.5 h): 3.44 µg/mL
- concentration in plasma ([2]; 0.75 h): 3.09 µg/mL
Compound: C=CCc1ccc(OC)c(OC)c1 [Methyleugenol]

Compound: O=S(=O)([O-])C(F)(F)C(F)(F)C(F)(F)C(F)(F)C(F)(F)C(F)(F)F.[K+] [Perfluorohexane-1-sulphonic acid – potassium salt]
- concentration in kidney [3]: 35900 ng/g

Compound: CC(C)[C@]12CC(=O)[C@H](C)[C@H]1C2 [alpha-Thujone]
- concentration in brain [4]: 84.6 ng/g

Compound: OCC(Cl)(Cl)Cl [trichloroethanol]
- concentration in urine ([5]; 24 h): 129 µg/mL
- concentration in urine ([5]; 48 h): 115 µg/mL
- concentration in urine ([5]; 72 h): 155 µg/mL
- concentration in urine ([5]; 96 h): 205 µg/mL
- concentration in urine ([5]; 120 h): 154 µg/mL
- concentration in urine ([6]; 2.667 h, 1348 mg): 158 mg/kg
- concentration in urine ([6]; 2.667 h, 1681 mg): 125 mg/kg
- concentration in urine ([6]; 2.667 h, 3907 mg): 186 mg/kg
- concentration in urine ([6]; 6.667 h, 1348 mg): 161 mg/kg
- concentration in urine ([6]; 6.667 h, 1681 mg): 236 mg/kg
- concentration in urine ([6]; 6.667 h, 3907 mg): 258 mg/kg
- concentration in urine ([6]; 10.67 h, 1348 mg): 79.7 mg/kg
- concentration in urine ([6]; 10.67 h, 1681 mg): 136 mg/kg
- concentration in urine ([6]; 10.67 h, 3907 mg): 154 mg/kg
- concentration in urine ([6]; 19.67 h, 1348 mg): 65.3 mg/kg
- concentration in urine ([6]; 19.67 h, 1681 mg): 131 mg/kg
- concentration in urine ([6]; 19.67 h, 3907 mg): 168 mg/kg
